Source: ChEMBL document CHEMBL2169883, “Design, synthesis, and structure-activity relationship of N-arylnaphthylamine derivatives as amyloid aggregation inhibitors” (J Med Chem, 2012)

system: not listed separately; experiment: Cmax in mouse brain at 25 mg/kg, sc; assay type: ADME, organism-based; set-up: dose 25 mg/kg, route subcutaneous; conditions: not given
How it was run: (§1)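 Mice received 25 mg/kg sc in ethanol/PEG-400/saline (10:40:50). Trunk blood and brain were collected at 0–240 min. Plasma and brain homogenate were solid-phase extracted and quantified by RP-HPLC (UV 224 nm, internal standard), n = 3. Cmax and tmax were read directly from the data; brain and plasma AUCt were calculated by the linear trapezoidal rule to give the brain/plasma ratio.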

Cmax [ng/mL] | Structure (SMILES)
410 | COc1ccc(Nc2ccc(OC)c3ccccc23)cc1

system: not listed separately; experiment: Ratio of drug level from brain to plasma in mouse at 25 mg/kg, sc; assay type: ADME, organism-based; set-up: dose 25 mg/kg, route subcutaneous; conditions: read-out: BPR; how it was run: as §1

Kp | Structure (SMILES)
2 | COc1ccc(Nc2ccc(OC)c3ccccc23)cc1

system: Mus musculus; experiment: Toxicity in mouse assessed as incidence of side effect at 25 mg/kg, sc; assay type: organism-based; set-up: dose 25 mg/kg, route subcutaneous; conditions: in vivo

Structure (SMILES) | Activity
COc1ccc(Nc2ccc(OC)c3ccccc23)cc1 | Non-toxic

system: not listed separately; experiment: Ratio of drug level from brain to plasma in rat administered via intranasal route; assay type: ADME; conditions: inhaled or intranasal, read-out: BPR

Structure (SMILES) | Kp
CCN(C)C(=O)Oc1cccc([C@H](C)N(C)C)c1 [RIVASTIGMINE] | 3

system: not listed separately; experiment: in vivo; conditions: rat, brain/plasma, po, 16 mg/kg

Kp | Structure (SMILES)
5 | Cl.Nc1c2c(nc3ccccc13)CCCC2.O

system: Mus musculus; experiment: Toxicity in mouse assessed as incidence of discomfort at 25 mg/kg, sc; assay type: organism-based; set-up: dose 25 mg/kg, route subcutaneous; conditions: in vivo

Structure (SMILES) | Activity
COc1ccc(Nc2ccc(OC)c3ccccc23)cc1 | Non-toxic

system: not listed separately; experiment: Tmax in mouse brain at 25 mg/kg, sc; assay type: ADME, organism-based; set-up: dose 25 mg/kg, route subcutaneous; conditions: not given; how it was run: as §1

Tmax [h] | Structure (SMILES)
1 | COc1ccc(Nc2ccc(OC)c3ccccc23)cc1

system: not listed separately; experiment: Inhibition of amyloid beta (1 to 42) aggregation after 24 hrs by Thioflavin-T fluorescence assay; conditions: not given
How it was run: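 Nonaggregate Aβ1-42 (44 μM working solution) was then added, and plates were agitated at 37 °C for 24 h. Read-out used 10 μM ThT in Na2HPO4 pH 6.5 (ex 450/em 486 nm), in triplicate; IC50 came from % residual aggregate dose-response.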

Structure (SMILES) | IC50
COc1ccc(Sc2ccc(OC)c3ccccc23)cc1 | ND(Insoluble)
COc1ccc(S(=O)(=O)c2ccc(OC)c3ccccc23)cc1 | ND(Insoluble)

Further lines, results first:

IC50 | Structure (SMILES)
ND(Unstable) | OCc1ccc(Nc2ccc(O)c3ccccc23)cc1
ND(Insoluble) | COc1ccc(Nc2ccccc2)c2ccccc12
ND(Insoluble) | COC(=O)c1ccc(Nc2ccc(OC)c3ccccc23)cc1
ND(Insoluble) | COC(=O)c1ccc(Nc2ccc3ccccc3c2O)cc1
ND(Unstable) | Oc1ccc2ccccc2c1Nc1c(O)ccc2ccccc12

same assay, conditions: read-out: IC50

Structure (SMILES) | IC50 [µM]
O=C(O)c1ccccc1Nc1c(O)ccc2ccccc12 | 14.1
O=C(O)c1ccccc1Nc1ccc(CCc2ccc(Cl)c(Cl)c2)cc1 | 2
COc1c(Nc2ccccc2)ccc2ccccc12 | 33.6
COC(=O)c1ccccc1Nc1c(OC)ccc2ccccc12 | > 5
O=C1c2ccccc2C(=O)c2c(O)c(O)cc(Nc3ccc(S(=O)(=O)O)cc3)c21 | 1.1
O=C(O)c1cc2ccccc2c(Cc2c(O)c(C(=O)O)cc3ccccc23)c1O [PAMOIC ACID] | 38.2
COc1ccc(I)cc1Nc1ccc(OC)c2ccccc12 | > 5
O=C(O)c1c(Nc2ccc(CCc3ccc(Cl)c(Cl)c3)cc2)cccc1C(F)(F)F | 0.1
COc1ccc2ccccc2c1Nc1c(OC)ccc2ccccc12 | 5.7
COc1ccccc1Nc1ccc(OC)c2ccccc12 | > 5
O=C(O)c1ccccc1Nc1ccc(CCCc2ccc(Cl)c(Cl)c2)cc1 | 1
COc1ccc(Nc2ccc(OC)c3ccccc23)cc1C(=O)O | > 80
COC(=O)c1ccccc1Nc1c(O)ccc2ccccc12 | > 20

Now from value to compound:

IC50 [µM] | Structure (SMILES)
2.6 | O=C(O)c1ccc(Nc2ccc3ccccc3c2O)cc1
5.1 | COC(=O)c1ccc(Nc2ccc(O)c3ccccc23)cc1
10.9 | Oc1ccc(Sc2ccc(O)c3ccccc23)cc1
1 | Oc1ccc(Nc2ccc(O)c3ccccc23)cc1
2.2 | CSc1ccc(Nc2ccc(N(C)C)c3ccccc23)cc1
> 60 | COc1ccc(Nc2ccc(C(=O)O)cc2)c2ccccc12
> 5 | CSc1ccc(Nc2ccc(F)c3ccccc23)cc1
> 20 | COc1c(Nc2ccc(C(=O)O)cc2)ccc2ccccc12
5.6 | COc1ccc(Nc2ccc(OC)c3ccccc23)cc1
> 30 | Fc1ccc(Nc2ccc(F)c3ccccc23)cc1
> 20 | COC(=O)c1ccc(Nc2ccc3ccccc3c2OC)cc1
> 100 | O=C(O)c1ccc(Nc2cccc3ccccc23)cc1
> 100 | O=S(=O)(c1ccc(O)cc1)c1ccc(O)c2ccccc12
46.1 | O=C(O)c1cc(Nc2ccc(O)c3ccccc23)ccc1O
> 20 | COC(=O)c1ccc(Nc2cccc3ccccc23)cc1
5.4 | Oc1ccc(Nc2ccccc2)c2ccccc12
2.4 | Oc1c(Nc2ccccc2)ccc2ccccc12
2.7 | COc1ccc(Nc2ccc([N+](=O)[O-])c3ccccc23)cc1
57.4 | O=C(O)c1ccc(Nc2ccc(O)c3ccccc23)cc1
> 5 | COc1c(Nc2ccc(I)cc2)ccc2ccccc12
